According to ChEMBL document CHEMBL4138071, “Synthesis, antioxidant and antitumoral activities of 5'-arylchalcogeno-3-aminothymidine (ACAT) derivatives” (Medchemcomm, 2017):
Active and inactive are the calls of the source. The calls are words filed in the database; no cut-off is given here.

Tests used:
[1] = Antioxidant activity assessed as DPPH radical scavenging activity at 0.25 mM measured at 104.7 +/- 10.0 mins; format: functional
How it was run: (§1)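 Each compound mixed with 0.3 mM DPPH in ethanol. Most tests used 1 mM compound; the concentration curve covered final 0 - 1 mM. Absorbance at 518 nm was read every 30 min for 180 min. BHT served as positive control.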

[2] = tested on: Mus musculus; assay: Toxicity in Swiss mouse assessed as effect on water intake level at 100 umol/kg, sc measured over 7 days; format: organism-based; conditions: in vivo, 168 h
How it was run: (§2)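 Adult male Swiss mice were randomized into two groups, n = 4 each. They received a subcutaneous injection of 100 μmol/kg compound or DMSO vehicle (1 mL/kg).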

[3] = tested on: Mus musculus; assay: Renal toxicity in Swiss mouse assessed as effect on urea level at 100 umol/kg, sc after 7 days; format: organism-based; conditions: in vivo, 168 h; how it was run: as §2
[4] = Toxicity in Swiss mouse assessed as mortality level at 100 umol/kg, sc measured over 7 days; format: organism-based; conditions: in vivo, read-out: Activity; how it was run: as §2
[5] = tested on: Mus musculus; assay: Toxicity in Swiss mouse assessed as effect on food intake level at 100 umol/kg, sc measured over 7 days; format: organism-based; conditions: in vivo, 168 h; how it was run: as §2
[6] = tested on: 5637; assay: Cell cycle arrest in human 5637 cells assessed as reduction in accumulation at G1 phase at 12.5 uM by propidium iodide staining based flow cytometry; format: functional
How it was run: (§3)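 5637 cells were seeded at 1x10^5 and synchronized 24 h in serum-free medium. They were then treated 24 h at 12,5 µM. DNA content was measured by propidium iodide staining with a kit and flow cytometry.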

[7] = tested on: Mus musculus; assay: Toxicity in Swiss mouse assessed as effect on kidney to body weight ratio level at 100 umol/kg, sc after 7 days; format: organism-based; conditions: in vivo, 168 h; how it was run: as §2
[8] = tested on: Mus musculus; assay: Toxicity in Swiss mouse assessed as appearance of overt toxic signs at 100 umol/kg, sc measured over 7 days; format: organism-based; conditions: in vivo, 168 h; how it was run: as §2
[9] = Thiol peroxidase-like activity assessed as induction of hydrogen peroxide decomposition at 450 uM using benzenethiol incubated for 20 mins; format: functional
How it was run: (§4)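 This is a GPx-mimetic assay using benzenethiol (2.5 mM) instead of glutathione. The mix held ethanol, compound at final 0 - 450 μM or DMSO blank, and hydrogen peroxide (2.3 mM).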

[10] = tested on: 5637; assay: Cell cycle arrest in human 5637 cells assessed as increase in accumulation at S phase at 12.5 uM by propidium iodide staining based flow cytometry; format: functional; how it was run: as §3
[11] = tested on: Mus musculus; assay: Renal toxicity in Swiss mouse assessed as effect on creatinine level at 100 umol/kg, sc after 7 days; format: organism-based; conditions: in vivo, 168 h; how it was run: as §2
[12] = tested on: Mus musculus; assay: Hepatic toxicity in Swiss mouse assessed as effect on ALT level at 100 umol/kg, sc after 7 days; format: organism-based; conditions: in vivo, 168 h; how it was run: as §2
[13] = Toxicity in human leukocytes assessed as reduction in cell viability at 100 uM incubated for 3 hrs; format: cell-based
How it was run: (§5)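 Human leukocytes were isolated (2 x 10^6/mL) and incubated 3 h in Hank's buffer with 10% human plasma. Controls were DMSO 0.5% vehicle and 1 mM t-butyl hydroperoxide as positive control.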

[14] = tested on: Mus musculus; assay: Toxicity in Swiss mouse assessed as effect on spleen to body weight ratio level at 100 umol/kg, sc after 7 days; format: organism-based; conditions: in vivo, 168 h; how it was run: as §2
[15] = tested on: 5637; assay: Antiproliferative activity in human 5637 cells assessed as inhibition of cell growth incubated for 48 hrs by MTT assay; format: functional, cell-based; conditions: Homo sapiens, 5637, 48 h
How it was run: (§6)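 Bladder carcinoma 5637 cells in log phase were grown in DMEM with 10% FBS at 37 °C, 5% CO2. They were seeded at 2 x 10^4 per well and treated 24 and 48 h, with DMSO up to 0.5% as vehicle. MTT was added for 3 h and A492 read. Inhibition = (1 − Abs treated/Abs control) x 100. Results are mean ± SEM.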

[16] = Antioxidant activity assessed as DPPH radical scavenging activity at 1 mM measured at 38.7 +/- 8.9 mins; format: functional; how it was run: as §1
[17] = Antioxidant activity assessed as inhibition of Fe2+-induced phosphatidylcholine oxidation incubated for 1 hr by TBARS assay; format: functional
[18] = tested on: 5637; assay: Antiproliferative activity in human 5637 cells assessed as inhibition of cell growth at 6.25 to 12.5 uM incubated for 48 hrs by MTT assay; format: functional; how it was run: as §6
[19] = tested on: Mus musculus; assay: Toxicity in Swiss mouse assessed as effect on body weight level at 100 umol/kg, sc measured over 7 days; format: organism-based; conditions: in vivo, 168 h; how it was run: as §2
[20] = tested on: 5637; assay: Cell cycle arrest in human 5637 cells assessed as increase in accumulation at subG1 phase at 12.5 uM by propidium iodide staining based flow cytometry; format: functional; how it was run: as §3
[21] = Thiol peroxidase-like activity assessed as induction of hydrogen peroxide decomposition at 55 to 225 uM using benzenethiol in presence of thiophenol incubated for 20 mins; format: functional; how it was run: as §4
[22] = tested on: 5637; assay: Antiproliferative activity in human 5637 cells assessed as inhibition of cell growth at 6.25 to 12.5 uM incubated for 24 hrs by MTT assay; format: functional; how it was run: as §6
[23] = tested on: Mus musculus; assay: Toxicity in Swiss mouse assessed as effect on liver to body weight ratio level at 100 umol/kg, sc after 7 days; format: organism-based; conditions: in vivo, 168 h; how it was run: as §2
[24] = tested on: Mus musculus; assay: Toxicity in Swiss mouse assessed as effect on brain to body weight ratio level at 100 umol/kg, sc after 7 days; format: organism-based; conditions: in vivo, 168 h; how it was run: as §2
[25] = Antioxidant activity assessed as DPPH radical scavenging activity at 0.1 mM measured at >180 mins; format: functional; how it was run: as §1
[26] = tested on: Mus musculus; assay: Hepatic toxicity in Swiss mouse assessed as effect on AST level at 100 umol/kg, sc after 7 days; format: organism-based; conditions: in vivo, 168 h; how it was run: as §2
[27] = tested on: 5637; assay: Antiproliferative activity in human 5637 cells assessed as inhibition of cell growth incubated for 24 hrs by MTT assay; format: functional, cell-based; conditions: Homo sapiens, 5637, 24 h; how it was run: as §6
[28] = Antioxidant activity assessed as inhibition of Fe2+-induced phosphatidylcholine oxidation at 200 uM […] by TBARS assay; format: functional
[29] = Antioxidant activity assessed as DPPH radical scavenging activity at 1 mM incubated for 90 mins; format: functional; how it was run: as §1
[30] = Antioxidant activity assessed as DPPH radical scavenging activity at 0.5 mM measured at 77.3 +/- 10.3 mins; format: functional; how it was run: as §1
[31] = Antioxidant activity assessed as DPPH radical scavenging activity at 0.25 mM measured at 22.5 +/- 0.87 mins; format: functional
How it was run: (§7)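 DPPH (0.3 mM) in ethanol was mixed with the test compound at final concentrations of 0–1 mM. Absorbance at 518 nm was read every 30 min for 180 min. BHT served as the positive control.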

[32] = Antioxidant activity assessed as DPPH radical scavenging activity at 0.5 mM measured at 21.33 +/- 0.6 mins; format: functional; how it was run: as §7
[33] = Thiol peroxidase-like activity assessed as induction of hydrogen peroxide decomposition at 50 to 250 uM using benzenethiol incubated for 20 mins; format: functional; how it was run: as §4
[34] = Toxicity in human leukocytes assessed as reduction in cell viability at 1 mM incubated for 3 hrs; format: cell-based; conditions: 1000 µM; how it was run: as §5

With `Cc1cn([C@H]2C[C@H](N)[C@@H](C[Te]c3ccccc3)O2)c(=O)[nH]c1=O` the inhibition [1] was 50%, the Activity [2] was “Non-Toxic” and the Activity [3] was “Non-Toxic”. The mortality at 168 h [4] was 25%, the Activity [5] was “Non-Toxic” and the Activity [6] was “Active”. For the same compound, the Activity [7] was “Non-Toxic”, the Activity [8] was “Non-Toxic” and the Activity [9] was “Active”. For the same compound, the Activity [10] was “Active”, the Activity [11] was “Non-Toxic” and the Activity [12] was “Non-Toxic”. The Activity [13] was “Non-Toxic”, the Activity [14] was “Non-Toxic” and the IC50 [15] was 7.94 µM. The inhibition [16] was 50%, the IC50 [17] was 4.67 µM and the “growth inhibition (GI)” value [18] was >50%. For the same compound, the Activity [19] was “Non-Toxic”, the Activity [20] was “inactive” and the Activity [21] was “Active”. The “growth inhibition (GI)” value [22] was >50%, the Activity [23] was “Non-Toxic” and the Activity [24] was “Non-Toxic”. The inhibition [25] was 50%, the Activity [26] was “Non-Toxic” and the IC50 [27] was 6.61 µM. For the same compound, the inhibition [28] was “Active”, the inhibition [29] was “Active” and the inhibition [30] was 50%.

With `Cc1cn([C@H]2C[C@H](N)[C@@H](CSc3ccccc3)O2)c(=O)[nH]c1=O` the IC50 [15] was > 100 µM, the inhibition [28] was “inactive” and the inhibition [29] was “inactive”.

Compound `Cc1cc(C(C)(C)C)c(O)c(C(C)(C)C)c1` has an inhibition [31] of 50% and an inhibition [32] of 50%.

In the case of `COc1ccc([Se]C[C@H]2O[C@@H](n3cc(C)c(=O)[nH]c3=O)C[C@@H]2N)cc1`, the Activity [9] is reported as “Active”, the IC50 [15] is reported as > 100 µM and the inhibition [28] is reported as “inactive”. The inhibition [29] was “inactive”.

In the case of `Cc1ccccc1[Se]C[C@H]1O[C@@H](n2cc(C)c(=O)[nH]c2=O)C[C@@H]1N`, the Activity [9] is reported as “Active”, the IC50 [15] is reported as > 100 µM and the inhibition [28] is reported as “inactive”. The inhibition [29] was “inactive”.

In the case of `COc1ccc(SC[C@H]2O[C@@H](n3cc(C)c(=O)[nH]c3=O)C[C@@H]2N)cc1`, the Activity [9] is reported as “Active”, the IC50 [15] is reported as > 100 µM and the inhibition [28] is reported as “inactive”. The inhibition [29] was “inactive”.

In the case of `O=c1c2ccccc2[se]n1-c1ccccc1`, the Activity [33] is reported as “Active”.

With `Cc1cn([C@H]2C[C@H](N)[C@@H](C[Se]c3ccc(Cl)cc3)O2)c(=O)[nH]c1=O` the IC50 [15] was > 100 µM, the inhibition [28] was “inactive” and the inhibition [29] was “inactive”.

With `Cc1ccc(SC[C@H]2O[C@@H](n3cc(C)c(=O)[nH]c3=O)C[C@@H]2N)cc1` the IC50 [15] was > 100 µM, the inhibition [28] was “inactive” and the inhibition [29] was “inactive”.

For `Cc1c(C)c2c(c(C)c1O)CC[C@@](C)(CCC[C@H](C)CCC[C@H](C)CCCC(C)C)O2` [ALPHA-TOCOPHEROL], the IC50 [17] was 35.3 µM.

For `Cc1ccc([Se]C[C@H]2O[C@@H](n3cc(C)c(=O)[nH]c3=O)C[C@@H]2N)cc1`, the Activity [9] was “Active”, the IC50 [15] was > 100 µM and the inhibition [28] was “inactive”. The inhibition [29] was “inactive”.

In the case of `Cc1cn([C@H]2C[C@H](N=[N+]=[N-])[C@@H](CO)O2)c(=O)[nH]c1=O` [ZIDOVUDINE], the IC50 [27] is reported as 129 µM.

`CC(C)(C)OO` [TERT-BUTYL HYDROPEROXIDE] showed an Activity [34] of 40%.

For `Cc1cn([C@H]2C[C@H](N)[C@@H](CSc3ccc(Cl)cc3)O2)c(=O)[nH]c1=O`, the IC50 [15] was > 100 µM, the inhibition [28] was “inactive” and the inhibition [29] was “inactive”.

With `Cc1cn([C@H]2C[C@H](N)[C@@H](C[Se]c3ccccc3)O2)c(=O)[nH]c1=O` the Activity [9] was “Active”, the IC50 [15] was > 100 µM and the inhibition [28] was “inactive”. The inhibition [29] was “inactive”.

In the case of `c1ccc([Se][Se]c2ccccc2)cc1`, the IC50 [17] is reported as 233 µM and the Activity [33] is reported as “Active”.
